Results from ChEMBL document CHEMBL4004879, “Synthesis of extended conjugated indolyl chalcones as potent anti-breast cancer, anti-inflammatory and antioxidant agents” (Bioorg Med Chem Lett, 2017).
Counter-ions that a name gives are not always drawn.

Legend:
MCF7 = experiment: Cytotoxicity against human MCF7 cells after 48 hrs by SRB assay; assay type: functional; conditions: MCF7, 48 h; for CC50: read-out: LC50 (the source's name)
In short: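 MCF-7 cells grown in RPMI-1640 with 10% FCS at 37 °C, 5% CO2. Cells with >97% viability (trypan blue) seeded and grown one day, then exposed to several concentrations for 48 h, in triplicate. Fixed with TCA at 4 °C for 1 h, stained with 0.4% SRB, bound dye dissolved in 0.01 M Tris pH 10.4, OD read at 540 nm. GI50 obtained by regression; TGI and LC50 from Ti/Tz.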

[1] = Antiinflammatory activity assessed as inhibition of heat-induced egg albumin denaturation at 1 mM after 15 mins relative to control; assay type: functional
In short: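 Egg albumin from fresh hen's egg (0.4 ml) in PBS pH 6.4 with test solution (1 mM), 10 ml total; water as control. Incubated 37±2 °C for 15 min, then heated 70 °C for 5 min. After cooling, absorbance read at 660 nm against vehicle blank. Diclofenac sodium 1 mM as reference. % inhibition of denaturation calculated from test and control absorbances.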

[2] = Antioxidant activity assessed as inhibition of DPPH radical generation at 1 mM after 30 mins relative to control; assay type: functional
In short: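 1 ml of compound (1 mM) mixed with 3.0 ml DPPH (0.5 mmol/L in methanol). Absorbance at 517 nm after 30 min at 37 °C. % scavenging = (A control − A sample)/A control × 100, with control being DPPH alone. Ascorbic acid as standard; mean of two replicates.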

[3] = Antioxidant activity assessed as inhibition of nitric oxide radical generation at 1 mM using sodium nitroprusside after 150 mins by Griess assay relative to control; assay type: functional
In short: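 NO generated from 1 ml 10 mM sodium nitroprusside mixed with 1 ml of 1 mM compound in phosphate buffer (0.2 M, pH 7.4). Incubated 25 °C for 150 min, then mixed with 1.0 ml Griess reagent (1% sulphanilamide, 0.1% naphthylethylenediamine dichloride, 2% phosphoric acid). Absorbance read at 546 nm; % inhibition from control and sample absorbances. Ascorbic acid standard; mean of two replicates.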

[4] = Antioxidant activity assessed as inhibition of superoxide radical generation at 1 mM after 5 mins by NBT reduction assay relative to control; assay type: functional
In short: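 1 ml NBT solution ([…]), 1 ml NADH ([…]) and 1 ml compound (1 mM) mixed, all in phosphate buffer pH 7.4. Reaction started with 1 ml PMS ([…]), then incubated 25 °C for 5 min. Absorbance at 560 nm against blank; % inhibition from control and sample absorbances. Ascorbic acid standard; mean of two replicates.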

[5] = (§1) Cytotoxicity against African green monkey Vero cells after 48 hrs by SRB assay; assay type: cell-based; conditions: chlorocebus sabaeus, Vero cells
Vero = experiment: as §1; assay type: cell-based; conditions: chlorocebus sabaeus, vero, 48 h

SMILES | GI50 (MCF7) [µM] | TGI (MCF7) [µM] | CC50 (MCF7) [µM] | inhibition [1] [%] | inhibition [2] [%] | inhibition [3] [%] | inhibition [4] [%] | GI50 at 48 h [5] [µM] | LC50 (Vero) [µM] | TGI (Vero) [µM]
COc1ccc2[nH]cc(C(=O)/C(C#N)=C/C=C(\Cl)c3ccc(Br)cc3)c2c1 | 79.9 | > 100 | > 100 | 88.1 | 40.8 | 76.7 | 54.5 | – | – | –
COc1ccc(/C(Cl)=C/C=C(\C#N)C(=O)c2c[nH]c3ccc(Br)cc23)cc1 | 80.3 | > 100 | > 100 | 78.2 | 15.6 | 56.2 | 62.2 | – | – | –
COc1ccc(/C(Cl)=C/C=C(\C#N)C(=O)c2c[nH]c3ccc(Br)cc23)cc1OC | 31.9 | > 100 | > 100 | 21.1 | 11.8 | 57.5 | 80.9 | 8.2 | 51.8 | 38.4
Cc1[nH]c2ccccc2c1C(=O)/C(C#N)=C/C=C(\Cl)c1ccc(Br)cc1 | 73.9 | 73.8 | > 100 | 85.3 | 15.8 | 78.3 | 69.1 | – | – | –
N#C/C(=C\C=C(/Cl)c1ccc(Br)cc1)C(=O)c1c[nH]c2ccccc12 | 72.5 | 81.5 | > 100 | 38.5 | 18.4 | 76.7 | 65.5 | – | – | –
COc1cccc2c1C(=O)c1c(O)c3c(c(O)c1C2=O)C[C@@](O)(C(=O)CO)C[C@@H]3O[C@H]1C[C@H](N)[C@H](O)[C@H](C)O1 [DOXORUBICIN HYDROCHLORIDE] | < 0.1 | 11 | 97.1 | – | – | – | – | 19 | 52.6 | > 10
O=C1O[C@H]([C@@H](O)CO)C(O)=C1O | – | – | – | – | 44.2 | 42.6 | 74.1 | – | – | –
COc1ccc(/C(Cl)=C/C=C(\C#N)C(=O)c2c[nH]c3ccccc23)cc1OC | 44.2 | > 100 | > 100 | 85.3 | 15.8 | 75 | 63.6 | – | – | –
COc1cc(/C(Cl)=C/C=C(\C#N)C(=O)c2c[nH]c3ccc(Br)cc23)cc(OC)c1OC | 30.8 | 96.5 | > 100 | 90.8 | 26.3 | 36.7 | 50 | 7.6 | 41.5 | 22.1
COc1ccc(/C(Cl)=C/C=C(\C#N)C(=O)c2c(C)[nH]c3ccccc23)cc1OC | 29.6 | 93 | > 100 | 79.8 | 22.4 | 75.8 | 66.4 | 11.8 | 65.9 | 41.1
COc1ccc(/C(Cl)=C/C=C(\C#N)C(=O)c2c[nH]c3ccccc23)cc1 | 47.3 | > 100 | > 100 | 80.2 | 23.4 | 76.9 | 61.3 | – | – | –
COc1ccc2[nH]cc(C(=O)/C(C#N)=C/C=C(\Cl)c3ccc(OC)c(OC)c3)c2c1 | 44.9 | > 100 | > 100 | 87.2 | 34.2 | 74.2 | 58.2 | – | – | –
COc1cc(/C(Cl)=C/C=C(\C#N)C(=O)c2c(C)[nH]c3ccccc23)cc(OC)c1OC | < 0.1 | 83.7 | > 100 | 80.7 | 14.5 | 74.2 | 58.2 | 12.4 | 68.3 | 42.6
COc1ccc(/C(Cl)=C/C=C(\C#N)C(=O)c2c(C)[nH]c3ccccc23)cc1 | 56.7 | > 100 | > 100 | 83.1 | 34.2 | 74 | 63.1 | – | – | –
COc1ccc2[nH]cc(C(=O)/C(C#N)=C/C=C(\Cl)c3cc(OC)c(OC)c(OC)c3)c2c1 | 39.2 | > 100 | > 100 | 84.4 | 46 | 68.3 | 50 | 9.5 | 45.2 | 12.1
N#C/C(=C\C=C(/Cl)c1ccc(Br)cc1)C(=O)c1c[nH]c2ccc(Br)cc12 | > 100 | > 100 | > 100 | 90.8 | 15.8 | 67.5 | 83.6 | – | – | –
COc1ccc(/C(Cl)=C/C=C(\C#N)C(=O)c2c[nH]c3ccc(OC)cc23)cc1 | 87.1 | > 100 | > 100 | 79.5 | 16.7 | 41.6 | 60.7 | – | – | –
O=C(O)Cc1ccccc1Nc1c(Cl)cccc1Cl | – | – | – | 90.2 | – | – | – | – | – | –
COc1cc(/C(Cl)=C/C=C(\C#N)C(=O)c2c[nH]c3ccccc23)cc(OC)c1OC | 4 | 94.3 | > 100 | 86.2 | 21.1 | 73.3 | 59.1 | 16.2 | 54.2 | 35.9
